Legend:
[1] = species: Homo sapiens; test: Selectivity ratio of Ki for displacement of [125I]IABN from human D2L receptor expressed in HEK cells to Ki for displacement of [125I]IABN from human D3R expressed in HEK cells; assay type: cell-based
Procedure, shortened: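 20 µM (+)-butaclamol defines nonspecific binding. Inhibitor over 5 log units, two points per decade, triplicates. Gamma counting. Single-site IC50 converted to Ki (Cheng–Prusoff), ≥3 experiments. Ratio is D2 Ki/D3 Ki.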

[2] = target: T1, D(3) dopamine receptor (Homo sapiens, UniProt P35462); test: Displacement of [125I]IABN from human D3 receptor expressed in HEK cells measured after 60 mins by gamma counting method; assay type: cell-based
[3] = target: T2, D(2) dopamine receptor (Homo sapiens, UniProt P14416); test: Displacement of [125I]IABN from human D2L receptor expressed in HEK cells measured after 60 mins by gamma counting method; assay type: cell-based
[4] = target: T1, D(3) dopamine receptor; test: Binding affinity to human D3 receptor expressed in CHO-K1 cells assessed as inhibition of dopamine-induced beta-arrestin recruitment preincubated for 30 mins followed by dopamine addition and measured after 90 mins by pathhunter assay
[5] = target: T2, D(2) dopamine receptor; test: Binding affinity to D2 receptor (unknown origin)

T2 sequence (P14416 whole entry): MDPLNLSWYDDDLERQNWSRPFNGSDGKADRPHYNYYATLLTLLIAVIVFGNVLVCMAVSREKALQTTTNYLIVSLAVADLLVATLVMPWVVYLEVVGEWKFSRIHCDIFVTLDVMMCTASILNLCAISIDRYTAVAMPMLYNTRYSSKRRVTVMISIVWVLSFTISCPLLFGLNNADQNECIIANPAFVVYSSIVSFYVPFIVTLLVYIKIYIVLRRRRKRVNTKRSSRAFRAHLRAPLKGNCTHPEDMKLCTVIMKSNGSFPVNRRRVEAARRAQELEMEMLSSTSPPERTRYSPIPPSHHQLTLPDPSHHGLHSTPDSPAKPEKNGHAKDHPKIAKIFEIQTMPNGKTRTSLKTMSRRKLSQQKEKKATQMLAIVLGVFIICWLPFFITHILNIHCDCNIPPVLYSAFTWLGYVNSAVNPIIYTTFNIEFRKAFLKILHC
T1 sequence (P35462 whole entry): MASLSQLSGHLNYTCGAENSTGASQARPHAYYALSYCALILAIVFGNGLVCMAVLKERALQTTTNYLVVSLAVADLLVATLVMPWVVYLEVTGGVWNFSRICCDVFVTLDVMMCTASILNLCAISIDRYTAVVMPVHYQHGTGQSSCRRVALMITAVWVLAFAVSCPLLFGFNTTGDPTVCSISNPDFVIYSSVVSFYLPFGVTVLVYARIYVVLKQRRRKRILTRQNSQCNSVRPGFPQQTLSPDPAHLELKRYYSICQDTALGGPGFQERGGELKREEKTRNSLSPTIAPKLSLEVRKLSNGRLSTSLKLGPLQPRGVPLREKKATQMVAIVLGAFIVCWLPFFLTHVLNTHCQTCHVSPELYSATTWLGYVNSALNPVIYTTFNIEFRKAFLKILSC

| SMILES | Ratio Ki [1] | Ki [2] [nM] | Ki [3] [nM] | IC50 [4] [nM] | Ki [5] [nM] |
| --- | --- | --- | --- | --- | --- |
| C=CCN1C[C@H](OCc2ccncc2)C[C@H]1CNC(=O)c1cc(CCCF)cc(OC)c1OC | 1.7 | 4 | 7 | – | – |
| CCN1C[C@H](OCCCN)C[C@H]1CNC(=O)c1cc(CCCF)cc(OC)c1OC | 2.1 | 1.4 | 2.9 | 3.3 | – |
| C=CCN1C[C@H](OC(=O)Nc2ccccc2C)C[C@H]1CNC(=O)c1cc(CCCF)cc(OC)c1OC | 1.5 | 8.4 | 12.6 | – | – |
| C=CCN1C[C@H](OC(=O)Nc2cccc(N(C)C)c2)C[C@H]1CNC(=O)c1cc(CCCF)cc(OC)c1OC | 1.3 | 10.6 | 14 | – | – |
| C=CCN1C[C@H](OCCO)C[C@H]1CNC(=O)c1cc(CCCF)cc(OC)c1OC | 3.5 | 2.4 | 8.4 | – | – |
| C=CCN1C[C@H](OC(=O)Nc2ccc(-c3ccsc3)cc2)C[C@@H]1CNC(=O)c1cc(CCCF)cc(OC)c1OC | > 6 | 6790 | > 41000 | – | – |
| C=CCN1C[C@H](OC(=O)Nc2ccccc2)C[C@H]1CNC(=O)c1cc(CCCF)cc(OC)c1OC | 2 | 14.6 | 29.2 | – | – |
| C=CCN1C[C@H](OC(=O)Nc2cccnc2)C[C@H]1CNC(=O)c1cc(CCCF)cc(OC)c1OC | 2.2 | 3.7 | 8.3 | – | – |
| C=CCN1C[C@@H](OC(=O)Nc2ccc(-c3ccsc3)cc2)C[C@H]1CNC(=O)c1cc(CCCF)cc(OC)c1OC | 16.5 | – | 9690 | – | – |
| C=CCN1CC[C@H](OCc2ccccc2)[C@H]1CNC(=O)c1cc(CCCF)cc(OC)c1OC | 2.5 | 2.9 | 7.3 | – | – |
| C=CCN1C[C@H](OCc2ccc(F)cc2)C[C@H]1CNC(=O)c1cc(CCCF)cc(OC)c1OC | 2 | 4.7 | 9.5 | – | – |
| C=CCN1C[C@H](OC(=O)Nc2ccc(-c3ccccn3)cc2)C[C@H]1CNC(=O)c1cc(CCCF)cc(OC)c1OC | 1.4 | 15.8 | 22.4 | 79.2 | – |
| C=CCN1C[C@H](OC(=O)Nc2ccc(-c3ccsc3)cc2)C[C@H]1CNC(=O)c1cc(CCCF)cc(OC)c1OC | 3.7 | 7.7 | 28.8 | 169 | – |
| C=CCO[C@@H]1C[C@@H](CNC(=O)c2cc(CCCF)cc(OC)c2OC)N(CC=C)C1 | 2.8 | 2.6 | 7.4 | – | – |
| C=CCN1C[C@H](OC(=O)Nc2ccsc2)C[C@H]1CNC(=O)c1cc(CCCF)cc(OC)c1OC | 1.3 | 6.1 | 7.7 | – | – |
| C=CCN1C[C@H](OCc2cccnc2)C[C@H]1CNC(=O)c1cc(CCCF)cc(OC)c1OC | 1.5 | 1.7 | 2.5 | – | – |
| C=CCN1C[C@H](OCCCNC(=O)c2ccc(-c3ccsc3)cc2)C[C@H]1CNC(=O)c1cc(CCCF)cc(OC)c1OC | 3.2 | 4.2 | 13.4 | 8.1 | – |

| SMILES | Ratio Ki [1] | Ki [2] [nM] | Ki [3] [nM] | IC50 [4] [nM] | Ki [5] [nM] |
| --- | --- | --- | --- | --- | --- |
| CCN1C[C@H](OC(=O)Nc2ccc(-c3ccsc3)cc2)C[C@H]1CNC(=O)c1cc(CCCF)cc(OC)c1OC | 3.8 | 4.3 | 16.2 | 62.7 | – |
| C=CCN1C[C@H](OC(=O)NCCc2ccccc2)C[C@H]1CNC(=O)c1cc(CCCF)cc(OC)c1OC | 2.3 | 12.8 | 30 | – | – |
| C=CCN1C[C@H](OC(=O)NCc2ccccc2)C[C@H]1CNC(=O)c1cc(CCCF)cc(OC)c1OC | 1.6 | 6.2 | 10.1 | – | – |
| C=CCN1CCC[C@H]1CNC(=O)c1cc(CCCF)cc(OC)c1OC [FALLYPRIDE] | – | – | – | – | 0.02 |
| C=CCN1C[C@H](OCc2ccc(C(F)(F)F)cc2)C[C@H]1CNC(=O)c1cc(CCCF)cc(OC)c1OC | 1.4 | 23.7 | 32.1 | – | – |
| C=CCN1C[C@H](OC(=O)Nc2ccoc2)C[C@H]1CNC(=O)c1cc(CCCF)cc(OC)c1OC | 0.6 | 15 | 8.3 | – | – |
| C=CCN1C[C@H](OCc2ccccc2)C[C@H]1CNC(=O)c1cc(CCCF)cc(OC)c1OC | – | 9.5 | – | – | – |
| C=CCN1C[C@H](OCCCCN)C[C@H]1CNC(=O)c1cc(CCCF)cc(OC)c1OC | 1.4 | 1.5 | 2.2 | – | – |
| C=CCN1C[C@H](OCCN)C[C@H]1CNC(=O)c1cc(CCCF)cc(OC)c1OC | 11.3 | 9.5 | 107 | 11 | – |
| C=CCN1C[C@H](OCCCO)C[C@H]1CNC(=O)c1cc(CCCF)cc(OC)c1OC | 1.9 | 7.3 | 14.2 | – | – |
| C=CCN1C[C@@H](OC(=O)Nc2ccc(-c3ccsc3)cc2)C[C@@H]1CNC(=O)c1cc(CCCF)cc(OC)c1OC | 6.7 | – | 189 | – | – |
| C=CCN1CC[C@H](OCCCN)[C@H]1CNC(=O)c1cc(CCCF)cc(OC)c1OC | 3.5 | 6.2 | 21.4 | – | – |
| C=CCN1C[C@H](OCCCN)C[C@@H]1CNC(=O)c1cc(CCCF)cc(OC)c1OC | 1.2 | 1950 | 2350 | – | – |
| C=CCN1C[C@H](OCCCN)C[C@H]1CNC(=O)c1cc(CCCF)cc(OC)c1OC | 2.2 | 8.4 | 18.6 | 1.3 | – |
| C=CCN1C[C@H](OC(=O)Nc2ccccn2)C[C@H]1CNC(=O)c1cc(CCCF)cc(OC)c1OC | 2.4 | 4.1 | 10.1 | – | – |
| C=CCN1C[C@H](OC(=O)Nc2cc(C)ccc2OC)C[C@H]1CNC(=O)c1cc(CCCF)cc(OC)c1OC | 1.5 | 12.5 | 18.7 | – | – |

Reference: ChEMBL document CHEMBL5634103 (Eur J Med Chem, 2023)
